# From PubChem BioAssay
# HTRA1 inh = HTRA1 (human) protease inhibition. 0.5% of 340,000 active. inhibition, % at 5.96 µM. recombinant HTRA1, FP-rhodamine activity-based probe, fluorescence polarization. AID 504803; in the data active means inhibition above about 36%;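 further: 0% = enzyme with DMSO and 100% = wells lacking enzyme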
# Target sequence (Q92743 whole entry, looked up): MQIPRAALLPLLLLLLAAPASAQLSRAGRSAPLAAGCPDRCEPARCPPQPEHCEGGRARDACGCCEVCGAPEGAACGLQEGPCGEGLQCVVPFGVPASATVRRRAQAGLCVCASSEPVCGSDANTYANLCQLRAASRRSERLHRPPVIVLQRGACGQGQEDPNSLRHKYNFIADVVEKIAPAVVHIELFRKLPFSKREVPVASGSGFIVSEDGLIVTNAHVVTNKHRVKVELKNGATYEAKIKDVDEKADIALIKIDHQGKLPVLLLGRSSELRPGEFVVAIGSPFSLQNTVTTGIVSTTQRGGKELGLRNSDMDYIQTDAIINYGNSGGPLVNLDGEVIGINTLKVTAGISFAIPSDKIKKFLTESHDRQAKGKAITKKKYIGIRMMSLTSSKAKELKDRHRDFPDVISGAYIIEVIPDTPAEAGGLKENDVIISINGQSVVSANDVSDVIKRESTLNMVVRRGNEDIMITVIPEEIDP
# ABHD4 inh = inhibits mouse alpha/beta hydrolase domain 4. Q8VD66. purified mABHD4, FP-Rh probe fluorescence polarization. inhibition, % at 8.92 µM. 0.54% of 370,000 active;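 active means inhibition exceeding the mean over every tested compound plus 3 SD, cut at about 30% in these data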;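 further: 0% = plate median of compound wells and 100% = S159A mutant with DMSO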
#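 Assay system: wild-type mouse ABHD4 protein; compound: single nominal dose of 8.92 µM, 0.89% DMSO final; schedule: 45 min + 60 min at 25 °C; measured by: FP readout, ex 525 nm / em 598 nm; evaluation: % inhibition of FP-Rh probe binding versus controls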
# SIAE inh = blocks human sialic acid acetylesterase | Q9HAT2 | SIAE FP-Rh probe binding, fluorescence polarization | inhibition, % at 9.66 µM | 0.69% of 370,000 active | AID 1053197;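 active means inhibition above a cutoff: mean of compounds within the control limits plus 3 SD of those, cut at about 17% in these data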;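 further: 0% = plate median of compound wells and 100% = probe without SIAE protein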
# LEDGF integ inh = blocks HIV-1 LEDGF/p75-dependent DNA integration; TR-FRET IN-LEDGF/p75 DNA integration, Eu/Cy5; inhibition, % at 3.7 µM; 0.64% of 370,000 active; AID 743269;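 active means inhibition above the screen-wide mean plus 3 SD, cut at about 13% in these data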;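 further: signal is the Cy5 over europium emission ratio at 671 and 618 nm; 0% = plate median of compound wells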
# TDP2 inh = TDP2 (human) inhibition, absorbance primary screen; recombinant TDP2, T5PNP hydrolysis, p-nitrophenol absorbance 415 nm; inhibition, % at 12.8 µM; 0.34% of 370,000 active;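 active means inhibition above the mean of all tested compounds plus 3 SD, set per campaign, cut at about 25% in these data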;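 further: 0% = DMSO with enzyme and 100% = buffer with substrate but no TDP2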
#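 test system = human TDP2 enzyme | input = TDP2 enzyme at 120 nM final | medium = 50 mM Tris-HCl pH 7.5 with Mg2+, KCl, DTT, BSA | also added = T5PNP substrate, 5 mM | times = 2 h at 37 °C | technique = epi absorbance | benchmarks = high control without enzyme, low control DMSO plus TDP2 | replication = each compound tested once, singlicate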
# TCR-CD3 inh = human TCR-CD3 binding inhibition. TAMRA-labeled TCR probe fluorescence, biochemical. inhibition, % at 9.4 µM. 0.37% of 360,000 active. AID 651800; in the data active means inhibition above about 19%;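 further: recombinant mutant TCR 2C K166C tagged with TAMRA read by polarization; 0% = receptor in buffer alone and 100% = receptor with positive control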
# SIAE confirm = human SIAE inhibition, confirmation; shares compounds with SIAE inh; SIAE FP-Rh activity-based probe, fluorescence polarization; inhibition, % at 9.66 µM; 13% of 2,300 active; AID 1117263;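 active means mean inhibition of the replicates above the hit cutoff set in the primary screen, cut at about 17% in these data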;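 further: 0% = SIAE with DMSO and probe and 100% = probe without SIAE; inhibitors lower polarization as more probe stays unbound to SIAE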
# * = called active by the depositor; · = not tested or not shown; ! = repeats disagree. A selection: hits, their analogues and other compounds. The true share with any hit is near 2.2%.
SMILES,HTRA1 inh,ABHD4 inh,SIAE inh,LEDGF integ inh,TDP2 inh,TCR-CD3 inh,SIAE confirm
COc1ccc(-n2c(SCC(=O)Nc3cc(C)c(NC(=O)c4ccccc4)cc3OC)nnc2-c2ccco2)cc1,·,-10,-6,3,-15,·,·
COc1cccc(N/N=C/c2cccc(Br)c2O)c1,12,7,12,-3,3,0,·
O=C(Nc1cccc(S(=O)(=O)Nc2ccccc2F)c1)c1ccco1,-4,-3,-2,-5,2,-7,·
O=C(CSc1nnc(COc2ccccc2)n1-c1ccc(Cl)cc1)Nc1ccc(OCc2ccccc2)cc1,·,7,5,-1,-1,·,·
CC(C)c1ccc(NC(=O)COC(=O)CC2CCCC2)cc1,-11,-1,20*,1,2,-3,-1
COc1cc(CNc2ncnc3c2[nH]c2ccc(C)cc23)cc(OC)c1,-5,22,37*,3,-13,-11,13
O=C1CCc2ccccc2N1Cc1ccccc1,2,-3,18*,-3,6,7,0
Oc1c(C=C2N=c3ccccc3=N2)sc(=S)n1-c1ccc(F)cc1,0,-4,18*!,-3,0,2,0
CC(C)CC(=O)Nc1nnc(-c2ccco2)s1,1,-7,18*,-2,8,5,-1
O=C(N[C@H](C(=O)N1CCC[C@H]1C(=O)NCCc1ccccc1Cl)C1CCCCC1)c1cccs1,·,-21,4,6,-11,-1,·
O=C(COc1ccc(Cl)cc1Cl)N1CCCCCC1,-9,-6,18*,0,-7,5,-3
COc1ccc(NC(=O)CC2SC(=NCC3CCCO3)NC2=O)cc1 (configuration not stated),0,1,17*,-2,5,1,-3
Cc1ccc(NC(=O)NNC(=O)c2cc3ccccc3cc2O)c(C)c1,35,18,22*,2,9,14,-4
O=C(NCc1ccccc1)OC1CCC12CCC(c1ccccc1)CC2 (configuration not stated),·,-12,-4,7,-10,·,·
CSc1cccc(NC(=S)N(CCN(C)C)C(C)c2ccncc2)c1 (configuration not stated),-10,4,23*,-3,-11,6,-5
COc1ccc(N2CCN(c3ncnc4c3cnn4-c3ccc(C)cc3C)CC2)cc1,-7,3,-2,0,2,8,·
Cc1cnc(NC(=O)C2C(=O)c3ccccc3S(=O)(=O)N2C)s1 (configuration not stated),-2,7,-3,-1,4,-4,·
NC(=S)Nc1cccc2cc3ccccc3cc12,27,25,19*,-2,19,-2,7
Cc1ccc(-c2nn(-c3ccccc3)cc2C=C2SC(=S)N(CCS(=O)(=O)O)C2=O)cc1,·,-9,-46,0,-2,4,·
CCc1nc2c(OCC3COc4ccccc4O3)cccn2c1N(C)C(=O)c1ccc(OC)cc1 (configuration not stated),·,7,4,0,-9,0,·
O=C(CCc1c[nH]c2ccccc12)Nc1ccc(Nc2ccccc2)cc1,·,9,17*,-5,0,-8,13
CCCC1CCC2(CCCN2CCOC(=S)Nc2ccccc2Br)CC1 (configuration not stated),·,0,-2,-4,-3,·,·
O=c1[nH][nH]c(=O)n1-c1ccccc1,3,6,20*,1,5,0,-2
CCOc1ccc(NC(=S)Nc2cccc3ccccc23)cc1,1,0,18*,-4,-2,3,0
C/C(=N\NC(=O)c1cc2ccccc2cc1O)c1cccs1,27,14,28*,3,2,3,1
SMILES,HTRA1 inh,ABHD4 inh,SIAE inh,LEDGF integ inh,TDP2 inh,TCR-CD3 inh,SIAE confirm
O=C(CSc1ccc(-c2cccnc2)nn1)N1CCCC1,2,0,-6,-8,-10,-5,·
CCn1ncc(/C=N\NC(=O)c2ccc3c(c2)c(C)c(C)n3Cc2ccccc2)c1C,-33,-2,38*,-5,1,7,-8
COc1cc(CCC(=O)NCCc2ccc(F)cc2)cc(OC)c1OC,-4,-3,18*,-3,11,-2,-12
COc1cc(F)c(S(=O)(=O)N2CCCN(S(=O)(=O)c3cccc(N)c3)CC2)c(F)c1,·,-2,-5,0,13,·,·
COc1cccc(NC(=O)CN(C)C(=O)C2=COCCO2)c1,-5,0,18*,-1,-17,-9,4
O=C(COc1ccc(S(=O)(=O)N2CCCCC2)cc1Cl)N1CCCC1,-1,7,1,-9,-11,-6,·
O=C(Nc1ccccc1)N1c2ccccc2SC1c1ccco1 (configuration not stated),·,-5,1,2,-3,10,·
COc1cc2ccccc2cc1C(=O)N1CCCC1,5,0,22*,0,-8,-3,-6
CN1CCN(C(=O)/C(=C/c2cccc([N+](=O)[O-])c2)NC(=O)c2ccccc2)CC1,8,7,-3,0,17,2,·
O=C(N1CCOCC1)N1CC[C@H]2[C@H](CCCN2Cc2cc(F)cc(F)c2)C1,·,-1,-1,2,-11,·,·
NC(=O)N/N=C/c1ccc(-c2ccc([N+](=O)[O-])cc2)o1,5,-1,11,-1,-12,-7,·
CC(C)=C1C2CCC1C(C(=O)NCCc1ccccc1)C2C(=O)O (configuration not stated),2,0,21*,-3,12,5,-2
COC(=O)CC1C(=O)NCCN1C(=O)CSc1nc2cc(Cl)ccc2o1 (configuration not stated),-2,-4,21*,1,-15,2,3
COc1ccccc1CCn1cnc(-c2cccc(Cl)c2)c1CC(C)C,·,-2,1,-2,-5,0,·
CCOc1ccc(C(=O)N/N=C/c2ccc(-c3ccc(S(=O)(=O)Nc4ncccn4)cc3)o2)cc1,-7,-8,-6,1,12,9,·
C[C@@H]1ON(C)[C@H]2C[C@H]3c4cc(-c5ccccc5)ccc4CCN3C[C@@H]12,·,10,0,1,-9,9,·
CCOc1ccc(CN2CCNC(=O)C2CC(=O)NCc2ccccn2)cc1 (configuration not stated),-4,1,18*,0,-4,4,-4
Cc1nnsc1SCCNC(=O)c1c(F)cccc1F,-3,-1,2,-3,-8,-1,·
